Laboratory results published in ChEMBL document CHEMBL4689842, “EUbOPEN Chemogenomics Library wave 1” (2021).
Values joined by “and” are separate entries in the source; they are usually repeats but may differ in a detail not shown here. Equal values may be shown once.

Legend:
[1] = tested on: HEK-293T; experiment: Multiplex assay against HEK293T; assay type: toxicity, cell-based; settings: human;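 on Population Tubulin-Different-Phenotype (%): share of the cells with healthy nuclei that show this phenotype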
Procedure, shortened: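 Imaging took place on a CQ1 microscope at 37°C and 5% CO2 once compound had been added to live cells stained at seeding with Hoechst33342, BioTracker Green Microtubule Cytoskeleton Dye, MitoTracker Red and Annexin V Alexa Fluor 680. CellPathfinder machine-learning gating classed cells as Hoechst high-intensity objects or normal cells, classed normal cells as having healthy, pyknosed or fragmented nuclei, and classed pyknosed cells as mitotic or apoptotic. Tubulin, mitochondrial-mass and membrane-permeability phenotypes are per cents of the healthy-nucleus cells.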

[2] = tested on: Fibroblast; experiment: Incucyte cell viability with human fibroblast; assay type: toxicity, cell-based; settings: 10 µM, compound concentration 10 uM; further: filed as whole numbers so only -1 and 0 and 1 occur
[3] = 12 h, 1 µM, compound concentration 1 uM, replicate 1
[4] = 12 h, 1 µM, compound concentration 1 uM, replicate 2
[5] = 12 h, 10 µM, compound concentration 10 uM, replicate 1
[6] = 12 h, 10 µM, compound concentration 10 uM, replicate 2
[7] = 24 h, 1 µM, compound concentration 1 uM, replicate 1
[8] = 24 h, 1 µM, compound concentration 1 uM, replicate 2
[9] = 24 h, 10 µM, compound concentration 10 uM, replicate 1
[10] = 24 h, 10 µM, compound concentration 10 uM, replicate 2
[11] = 48 h, 10 µM, compound concentration 10 uM, replicate 1
[12] = 48 h, 10 µM, compound concentration 10 uM, replicate 2

## c1ccc(-c2oc3ncnc(NC[C@@H]4CCCO4)c3c2-c2ccccc2)cc1
[1]; [3]
  Population Apoptotic (%): 20%
  Population Fragmented Nuclei (%): 13% and 15%
  Population Healthy Nuclei (%): 57% and 66%
  Population Hoechst High Intensity Objects (%): 11% and 13%
  Population Mitotic Cells (%): 79%
  Population Normal (%): 88% and 86%
  Population Pyknosed Nuclei (%): 28% and 17%
  Total Cell Count: 692 and 563
[1]; [4]
  Population Healthy Nuclei (%): 74% and 83%
  Population Hoechst High Intensity Objects (%): 2% and 1%
  Population Mitotic Cells (%): 86% and 97%
  Population Normal (%): 97% and 98%
  Total Cell Count: 938 and 1825
[1]; [5]
  Population Apoptotic (%): 72%
  Population Fragmented Nuclei (%): 14%
  Population Healthy Nuclei (%): 25%
  Population Hoechst High Intensity Objects (%): 17%
  Population Membrane Permeable-Phenotype (%): 3%
  Population Mitochondria Different-Phenotype (%): 98%
  Population Mitotic Cells (%): 27%
  Population Normal (%): 82%
  Population Pyknosed Nuclei (%): 59%
  Population Tubulin-Different-Phenotype (%): 98%
  Total Cell Count: 263
[1]; [6]
  Population Apoptotic (%): 43%
  Population Fragmented Nuclei (%): 4%
  Population Healthy Nuclei (%): 31%
  Population Hoechst High Intensity Objects (%): 7%
  Population Membrane Permeable-Phenotype (%): 17%
  Population Mitochondria Different-Phenotype (%): 71%
  Population Mitotic Cells (%): 56%
  Population Normal (%): 92%
  Population Pyknosed Nuclei (%): 63%
  Population Tubulin-Different-Phenotype (%): 90%
  Total Cell Count: 218
[1]; [7]
  Population Apoptotic (%): 28% and 21%
  Population Fragmented Nuclei (%): 11% and 14%
  Population Healthy Nuclei (%): 65% and 77%
  Population Hoechst High Intensity Objects (%): 10% and 5%
  Population Mitotic Cells (%): 71% and 78%
  Population Normal (%): 89% and 94%
  Total Cell Count: 699 and 659
[1]; [8]
  Population Apoptotic (%): 8% and 3%
  Population Healthy Nuclei (%): 74%
  Population Hoechst High Intensity Objects (%): 2% and 3%
  Population Mitotic Cells (%): 91% and 96%
  Population Normal (%): 97% and 96%
  Total Cell Count: 1013 and 3002
[1]; [9]
  Population Apoptotic (%): 69%
  Population Fragmented Nuclei (%): 20%
  Population Healthy Nuclei (%): 19%
  Population Hoechst High Intensity Objects (%): 23%
  Population Membrane Permeable-Phenotype (%): 0%
  Population Mitochondria Different-Phenotype (%): 94%
  Population Mitotic Cells (%): 30%
  Population Normal (%): 76%
  Population Pyknosed Nuclei (%): 60%
  Population Tubulin-Different-Phenotype (%): 94%
  Total Cell Count: 260
[1]; [10]
  Population Apoptotic (%): 43%
  Population Fragmented Nuclei (%): 2%
  Population Healthy Nuclei (%): 31%
  Population Hoechst High Intensity Objects (%): 4%
  Population Membrane Permeable-Phenotype (%): 16%
  Population Mitochondria Different-Phenotype (%): 75%
  Population Mitotic Cells (%): 56%
  Population Normal (%): 95%
  Population Pyknosed Nuclei (%): 66%
  Population Tubulin-Different-Phenotype (%): 90%
  Total Cell Count: 222
[1]; [11]
  Population Apoptotic (%): 70%
  Population Fragmented Nuclei (%): 26%
  Population Healthy Nuclei (%): 16%
  Population Hoechst High Intensity Objects (%): 23%
  Population Membrane Permeable-Phenotype (%): 3%
  Population Mitochondria Different-Phenotype (%): 96%
  Population Mitotic Cells (%): 29%
  Population Normal (%): 76%
  Population Pyknosed Nuclei (%): 57%
  Population Tubulin-Different-Phenotype (%): 93%
  Total Cell Count: 268
[1]; [12]
  Population Apoptotic (%): 48%
  Population Fragmented Nuclei (%): 4%
  Population Healthy Nuclei (%): 64%
  Population Hoechst High Intensity Objects (%): 5%
  Population Membrane Permeable-Phenotype (%): 19%
  Population Mitochondria Different-Phenotype (%): 66%
  Population Mitotic Cells (%): 51%
  Population Normal (%): 94%
  Population Pyknosed Nuclei (%): 31%
  Population Tubulin-Different-Phenotype (%): 90%
  Total Cell Count: 272
[2]; 0 h, replicate number 2, timepoint 0 hours
  Growth Rate: 1
[2]; 6 h, replicate number 1, timepoint 6 hours
  Growth Rate: 0
[2]; 12 h, replicate number 1, timepoint 12 hours
  Growth Rate: 0
[2]; 18 h, replicate number 1, timepoint 18 hours
  Growth Rate: 0
[2]; 24 h, replicate number 1, timepoint 24 hours
  Growth Rate: 0
